Results as given in ChEMBL document CHEMBL4033799, “Stable and Long-Lasting, Novel Bicyclic Peptide Plasma Kallikrein Inhibitors for the Treatment of Diabetic Macular Edema” (J Med Chem, 2018).

Tests used:
[1] = molecular target: Vitamin K-dependent protein C (Homo sapiens, UniProt P04070); assay: Inhibition of human activated protein C by fluorescence based assay
In short: (§1)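 Human serine proteases were assayed with substrates and conditions set by each supplier's recommendations. Peptides were first screened at 50 μM. Where inhibition was detected, Ki was determined from activity across peptide concentrations using a tight-binding rate equation.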

[2] = Plasma clearance in Sprague-Dawley rat at 5 mg/kg, iv measured up to 240 mins post dose by LC-MS/MS analysis; type: ADME, organism-based
In short: (§2)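 Male Sprague-Dawley rats, 2 per group, given 5 mg/kg intravenously. Blood sampled through tail-vein cannulae at 5, 10, 20, 30, 60, 120, 180 and 240 min into EDTA tubes and spun to plasma.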

[3] = Half life in rat plasma at 4 uM measured up to 24 hrs by LC-MS/MS analysis; type: ADME, cell-free
In short: (§3)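 Peptide from a 0.16 mM DMSO stock was added to human, rat or mouse plasma (final 4 μM) or to homogenized human vitreous (final 1 μM), with internal standard. Samples were incubated at 37 °C for up to 24 h and extracted with water/acetonitrile/methanol 1:3:3.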

[4] = Half life in human vitreous humor at 1 uM measured up to 24 hrs by LC-MS/MS analysis; type: ADME, tissue-based; in short: as §3
Coagulation factor XI = Coagulation factor XI (Homo sapiens, UniProt P03951); assay: Inhibition of human factor 11a using fluorogenic peptide as substrate by fluorescence based assay; in short: as §1
[5] = Half life in Sprague-Dawley rat at 5 mg/kg, iv by LC-MS/MS analysis; type: ADME, organism-based; settings: in vivo
In short: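 Groups of 2 male Sprague-Dawley rats were dosed IV at 5 mg/kg. Serial tail-vein blood was drawn into EDTA at 5–240 min, and plasma peptide was quantified by LC-MS/MS against 16–4000 ng/mL calibration lines in rat plasma. AUC was calculated by the trapezoidal method.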

Kallikrein-12 = molecular target: T1, Kallikrein-12 (Homo sapiens, UniProt Q9UKR0); assay: Inhibition of recombinant human C-terminal 10His-tagged KLK12 (18 to 248 residues) expressed in mouse NS0 cells using fluorogenic Boc-VPR-AMC peptide as substrate by fluorescence based assay; in short: as §1
T1 sequence (Q9UKR0 whole entry): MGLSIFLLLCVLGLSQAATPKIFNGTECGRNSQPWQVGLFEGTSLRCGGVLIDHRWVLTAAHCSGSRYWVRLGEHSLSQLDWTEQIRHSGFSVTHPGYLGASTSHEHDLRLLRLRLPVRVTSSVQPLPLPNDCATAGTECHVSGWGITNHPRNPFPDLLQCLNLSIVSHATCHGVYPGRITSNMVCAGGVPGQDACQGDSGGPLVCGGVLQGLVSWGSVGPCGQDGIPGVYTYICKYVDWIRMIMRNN

[6] = Half life in New Zealand white rabbit eye at 2 mg/ml, administered via ivt injection by HPLC analysis; type: ADME, tissue-based, Oryctolagus cuniculus; settings: topical or ocular
In short: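 Male New Zealand White rabbits (10 weeks old, ~2 kg) received one 50 μL intravitreal injection per eye of peptide at 2 mg/mL in 50 mM sodium phosphate, pH 7.2. Animals were sacrificed at 15 min, 1, 4, 8, 24, 48 and 96 h (3 per time point). Whole vitreous was homogenized, clarified, 0.2 μm filtered and assayed by LC-MS/MS, with a lower limit of detection of 1 ng/mL in vitreous.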

[7] = Volume of distribution at steady state in Sprague-Dawley rat at 5 mg/kg, iv measured up to 240 mins post dose by LC-MS/MS analysis; type: ADME, organism-based; settings: in vivo, read-out: Vdss; in short: as §2
Kallikrein-13 = molecular target: T2, Kallikrein-13 (Homo sapiens, UniProt Q9UKR3); assay: Inhibition of recombinant human C-terminal polyHis-tagged KLK13 (1 to 262 residues) expressed in HEK293 cells using fluorogenic Boc-VPR-AMC peptide as substrate by fluorescence based assay
T2 sequence (Q9UKR3 whole entry): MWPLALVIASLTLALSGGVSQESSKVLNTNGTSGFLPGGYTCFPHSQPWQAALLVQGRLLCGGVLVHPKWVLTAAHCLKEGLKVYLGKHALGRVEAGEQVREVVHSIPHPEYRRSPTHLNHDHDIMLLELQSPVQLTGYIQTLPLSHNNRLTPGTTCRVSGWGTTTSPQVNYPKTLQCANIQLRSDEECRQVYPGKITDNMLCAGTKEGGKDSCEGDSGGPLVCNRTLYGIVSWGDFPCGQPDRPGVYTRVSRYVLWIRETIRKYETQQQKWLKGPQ
In short: (§4)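 Panel of human serine proteases. Substrates and assay conditions followed each supplier's recommendations. Peptides were first screened at 50 μM. Where inhibition was detectable, hydrolytic activity was measured across a range of peptide concentrations. Ki was obtained by fitting to the tight-binding inhibitor rate equation.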

Kallikrein-1 = Kallikrein-1 (Homo sapiens, UniProt P06870); assay: Inhibition of recombinant human C-terminal His-tagged KLK1 (1 to 262 residues) expressed in HEK293 cells using fluorogenic PFR-AMC peptide as substrate by fluorescence based assay; in short: as §1
Coagulation factor XII = molecular target: T3, Coagulation factor XII (Homo sapiens, UniProt P00748); assay: Inhibition of human factor 12a using fluorogenic peptide as substrate by fluorescence based assay; in short: as §1
T3 sequence (P00748 whole entry): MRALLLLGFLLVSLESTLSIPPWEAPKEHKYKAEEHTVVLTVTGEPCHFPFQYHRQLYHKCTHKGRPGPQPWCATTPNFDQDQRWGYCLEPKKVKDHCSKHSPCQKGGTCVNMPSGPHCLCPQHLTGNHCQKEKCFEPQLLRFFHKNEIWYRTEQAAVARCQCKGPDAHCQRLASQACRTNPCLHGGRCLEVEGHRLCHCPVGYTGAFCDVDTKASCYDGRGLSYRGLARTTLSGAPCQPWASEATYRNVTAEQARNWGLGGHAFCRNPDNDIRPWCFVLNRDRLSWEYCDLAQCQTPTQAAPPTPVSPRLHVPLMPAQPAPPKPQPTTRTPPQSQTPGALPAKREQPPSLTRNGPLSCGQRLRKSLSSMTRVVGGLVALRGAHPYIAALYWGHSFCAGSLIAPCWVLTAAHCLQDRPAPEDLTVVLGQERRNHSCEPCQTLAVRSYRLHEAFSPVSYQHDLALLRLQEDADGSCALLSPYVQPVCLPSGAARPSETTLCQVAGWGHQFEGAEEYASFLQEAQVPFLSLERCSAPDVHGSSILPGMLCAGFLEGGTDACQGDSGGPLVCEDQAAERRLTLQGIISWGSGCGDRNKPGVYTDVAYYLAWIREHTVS

Cathepsin G = molecular target: T4, Cathepsin G (Homo sapiens, UniProt P08311); assay: Inhibition of recombinant human Cathepsin-G; in short: as §4
T4 sequence (P08311 whole entry): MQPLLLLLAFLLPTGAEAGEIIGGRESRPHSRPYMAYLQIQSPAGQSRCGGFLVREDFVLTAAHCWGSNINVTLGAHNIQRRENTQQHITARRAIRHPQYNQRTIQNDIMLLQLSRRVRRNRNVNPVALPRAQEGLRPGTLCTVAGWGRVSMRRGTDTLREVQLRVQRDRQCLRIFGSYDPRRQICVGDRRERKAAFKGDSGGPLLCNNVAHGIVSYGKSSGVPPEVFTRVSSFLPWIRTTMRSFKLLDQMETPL

Sequence of Vitamin K-dependent protein C (P04070 43-197 limits assumed): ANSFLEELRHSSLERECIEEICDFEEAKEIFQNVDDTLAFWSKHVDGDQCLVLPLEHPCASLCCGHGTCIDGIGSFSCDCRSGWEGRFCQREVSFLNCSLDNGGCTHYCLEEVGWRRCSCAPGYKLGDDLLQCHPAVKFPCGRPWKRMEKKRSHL
Sequence of Vitamin K-dependent protein C (P04070 212-461 limits assumed): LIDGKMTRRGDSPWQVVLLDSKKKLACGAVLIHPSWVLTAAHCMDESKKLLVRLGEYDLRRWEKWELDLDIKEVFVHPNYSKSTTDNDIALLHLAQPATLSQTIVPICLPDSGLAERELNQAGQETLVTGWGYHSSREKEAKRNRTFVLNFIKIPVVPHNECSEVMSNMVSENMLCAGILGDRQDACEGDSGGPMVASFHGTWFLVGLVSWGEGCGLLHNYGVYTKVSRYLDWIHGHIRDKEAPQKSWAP
Sequence of Coagulation factor XI (P03951 19-387 limits assumed): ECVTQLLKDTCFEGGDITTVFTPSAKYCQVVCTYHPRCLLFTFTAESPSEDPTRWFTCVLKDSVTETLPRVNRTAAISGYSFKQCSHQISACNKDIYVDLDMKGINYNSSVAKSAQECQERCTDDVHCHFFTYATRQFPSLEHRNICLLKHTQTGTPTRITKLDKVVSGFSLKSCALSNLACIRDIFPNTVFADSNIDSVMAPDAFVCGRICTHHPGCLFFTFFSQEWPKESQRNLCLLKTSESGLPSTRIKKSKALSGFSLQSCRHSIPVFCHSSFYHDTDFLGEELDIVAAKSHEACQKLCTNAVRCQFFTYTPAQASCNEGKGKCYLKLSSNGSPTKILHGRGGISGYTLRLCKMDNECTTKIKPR
Sequence of Coagulation factor XI (P03951 388-625 limits assumed): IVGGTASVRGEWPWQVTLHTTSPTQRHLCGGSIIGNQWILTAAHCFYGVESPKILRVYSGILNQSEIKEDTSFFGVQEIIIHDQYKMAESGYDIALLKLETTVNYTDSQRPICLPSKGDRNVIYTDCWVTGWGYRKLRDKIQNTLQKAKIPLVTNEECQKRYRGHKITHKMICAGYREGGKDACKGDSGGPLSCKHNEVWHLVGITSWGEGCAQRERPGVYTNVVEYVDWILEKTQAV
Sequence of Kallikrein-1 (P06870 whole entry, the tested form may be a part): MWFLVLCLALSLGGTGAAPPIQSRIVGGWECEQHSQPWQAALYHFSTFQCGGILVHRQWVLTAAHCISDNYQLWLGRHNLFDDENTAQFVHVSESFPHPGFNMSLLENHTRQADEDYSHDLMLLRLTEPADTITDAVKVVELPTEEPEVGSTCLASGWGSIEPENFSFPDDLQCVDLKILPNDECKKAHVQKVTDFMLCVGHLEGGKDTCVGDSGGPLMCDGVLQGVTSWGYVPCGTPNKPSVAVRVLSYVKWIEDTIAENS

| Ki [1] | clearance [2] | half-life at 4 µM [3] | half-life at 1 µM [4] | Ki (Coagulation factor XI) | half-life [5] | Ki (Kallikrein-12) | half-life [6] | Vd [7] | Ki (Kallikrein-13; hek293) | Ki (Kallikrein-1; hek293) | Ki (Coagulation factor XII) | Ki (Kallikrein-13) | Ki (Kallikrein-1) | Ki (Cathepsin G) | SMILES |
| --- | --- | --- | --- | --- | --- | --- | --- | --- | --- | --- | --- | --- | --- | --- | --- |
| > 50 µM | 6.2 mL/min/kg | > 24 h | > 24 h | > 50 µM | 0.8 h | > 50 µM | 39 h | 0.44 L/kg | > 50 µM | > 50 µM | > 50 µM | – | – | – | CC(=O)N[C@H]1CSCc2cc3cc(c2)CSC[C@H](NC(=O)[C@H](CCCCNC(=N)N)NC(=O)[C@H](Cc2ccc(O)cc2)NC(=O)[C@@H]2CCN2C(=O)[C@H](Cc2ccccc2)NC(=O)[C@H](CO)NC1=O)C(=O)N[C@@H](C)CN[C@@H](Cc1cnc[nH]1)C(=O)N[C@@H](CCC(N)=O)C(=O)N[C@@H](CC(=O)O)C(=O)N[C@@H](CC(C)C)C(=O)N[C@H](C(=O)O)CSC3 |
| > 50 µM | – | – | – | 0.5 µM | – | > 50 µM | 22 h | – | – | – | > 50 µM | 0.82 µM | 50 µM | > 50 µM | CC[C@H](C)[C@@H]1NC(=O)[C@H](CC(=O)O)NC(=O)[C@@H]2CCCN2C(=O)[C@H](Cc2ccc(O)cc2)NC(=O)[C@H](Cc2ccc(O)cc2)NC(=O)[C@H](C(C)C)NC(=O)[C@@H]2CSCc3cc(cc(c3)CSC[C@@H](C(=O)N[C@@H](C)C(=O)N(C)CC(=O)N(C)CC(=O)N(C)CC(=O)N[C@H](CCCNC(=N)N)C(=O)N[C@H](CCCNC(=N)N)C(=O)O)NC1=O)CSC[C@H](NC(C)=O)C(=O)N[C@@H](CO)C(=O)N[C@@H](Cc1ccccc1)C(=O)N1CCC1C(=O)N[C@@H](Cc1ccc(O)cc1)C(=O)N[C@@H](CCCCNC(=N)N)C(=O)N2 (some centres not stated) |
| > 50 µM | 8.2 mL/min/kg | > 24 h | > 24 h | > 50 µM | 1.3 h | > 50 µM | – | 0.93 L/kg | > 50 µM | > 50 µM | > 50 µM | – | – | > 50 µM | CC(=O)N[C@H]1CSCc2cc3cc(c2)CSC[C@H](C(=O)N[C@@H](C)C(=O)N(C)CC(=O)N(C)CC(=O)N(C)CC(=O)N[C@H](CCCNC(=N)N)C(=O)N[C@H](CCCNC(=N)N)C(=O)O)NC(=O)[C@H](CC(C)C)NC(=O)[C@@H]2CCCN2C(=O)[C@H](C)NC(=O)[C@H](CC(=O)O)NC(=O)[C@H](Cc2c[nH]c4ccccc24)NC(=O)[C@@H]2CCCN2C(=O)[C@H](CSC3)NC(=O)[C@H](Cc2c[nH]c3ccccc23)NC(=O)[C@@H]2CCCN2C(=O)[C@H](CC(N)=O)NC(=O)[C@H](Cc2c[nH]c3ccccc23)NC(=O)[C@H]([C@@H](C)O)NC(=O)[C@H](CC(N)=O)NC1=O |
